Measured values as given in ChEMBL document CHEMBL2021810, “Synthesis, anticancer activities, and cellular uptake studies of lipophilic derivatives of doxorubicin succinate” (J Med Chem, 2012).
Activity calls are given as the source filed them. The rule behind the calls is not given here.

What was measured:
CCRF-CEM [1] = assay: Inhibition of cell proliferation of human CCRF-CEM cells at 1 uM after 96 to 120 hrs by CellTiter assay; assay type: functional
HT-29 [2] = assay: Inhibition of cell proliferation of human HT-29 cells at 1 uM after 96 to 120 hrs by CellTiter assay; assay type: functional
MDA-MB-468 [3] = assay: Inhibition of cell proliferation of human MDA-MB-468 cells at 1 uM after 96 to 120 hrs by CellTiter assay; assay type: functional
MDA-MB-361 [4] = assay: Inhibition of cell proliferation of human MDA-MB-361 cells at 1 uM after 96 to 120 hrs by CellTiter assay; assay type: functional
SK-OV-3 [5] = assay: Inhibition of cell proliferation of human SKOV3 cells at 1 uM after 96 to 120 hrs by CellTiter assay; assay type: functional
CCRF-CEM [6] = assay: Inhibition of cell proliferation of human CCRF-CEM cells at 1 uM by CellTiter assay; assay type: functional, cell-based; conditions: TDE = time-dependent effect
HT-29 [7] = assay: Inhibition of cell proliferation of human HT-29 cells at 1 uM by CellTiter assay; assay type: functional, cell-based; conditions: TDE = time-dependent effect
MDA-MB-468 [8] = assay: Inhibition of cell proliferation of human MDA-MB-468 cells at 1 uM by CellTiter assay; assay type: functional, cell-based; conditions: TDE = time-dependent effect
MDA-MB-361 [9] = assay: Inhibition of cell proliferation of human MDA-MB-361 cells at 1 uM by CellTiter assay; assay type: functional, cell-based; conditions: TDE = time-dependent effect
SK-OV-3 [10] = assay: Inhibition of cell proliferation of human SKOV3 cells at 1 uM by CellTiter assay; assay type: functional, cell-based; conditions: TDE = time-dependent effect
CCRF-CEM [11] = assay: Growth inhibition of human CCRF-CEM cells at 1 uM after 96 hrs by CellTiter assay; assay type: functional, cell-based
HT-29 [12] = assay: Growth inhibition of human HT-29 cells at 1 uM after 96 hrs by CellTiter assay; assay type: functional, cell-based
MDA-MB-468 [13] = assay: Growth inhibition of human MDA-MB-468 cells at 1 uM after 96 hrs by CellTiter assay; assay type: functional, cell-based
MDA-MB-361 [14] = assay: Growth inhibition of human MDA-MB-361 cells at 1 uM after 96 hrs by CellTiter assay; assay type: functional, cell-based
SK-OV-3 [15] = assay: Growth inhibition of human SKOV3 cells at 1 uM after 96 hrs by CellTiter assay; assay type: functional, cell-based
CCRF-CEM [16] = assay: Inhibition of cell proliferation of human CCRF-CEM cells after 96 hrs by CellTiter assay; assay type: functional, cell-based
MDA-MB-468 [17] = assay: Inhibition of cell proliferation of human MDA-MB-468 cells at 1 uM after 120 hrs by CellTiter assay; assay type: functional; conditions: MDA-MB-468, 120 h
SK-OV-3 [18] = assay: Cellular uptake in doxorubicin-resistant human SKOV3 cells at 5 uM after 30 mins by FACS analysis relative to doxorubicin; assay type: ADME, cell-based; conditions: sk-ov-3, 0.5 h
Outline: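 SK-OV-3 cells plated overnight in EMEM (2 × 10^5 cells/well); compound 5 μM added in opti-MEM, 30 min at 37 °C; cells trypsinized, PBS-washed, analysed by flow cytometry on FL2 channel; mean fluorescence of 10000 cells; triplicate.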

[19] = Drug uptake in doxorubicin-resistant human SKOV3 cell cytoplasm at 5 uM after 1 hr by confocal microscopic analysis; assay type: ADME, cell-based; conditions: sk-ov-3, 1 h
Outline: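 Coverslip-grown SK-OV-3 cells (seeded overnight, EMEM) treated with 5 μM compound in opti-MEM for 1 h at 37 °C, PBS-washed three times, mounted and imaged by laser scanning confocal microscopy using rhodamine and phase contrast channels for Dox fluorescence.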

[20] = Cellular uptake in doxorubicin-resistant human SKOV3 cells at 5 uM incubated for 1 hr followed by incubation with fresh media for 24 hrs measured by confocal microscopic analysis; assay type: ADME, cell-based, Cytoplasm; conditions: sk-ov-3, 1 h
Outline: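 SK-OV-3 cells seeded overnight on coverslips in EMEM, exposed to 5 μM compound in opti-MEM for 1 h at 37 °C, washed, then kept in fresh serum-containing medium 24 h; PBS-washed and imaged by laser scanning confocal microscopy, rhodamine and phase contrast channels.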

SK-OV-3 [21] = assay: Cytotoxicity against human SKOV3 cells at 10 uM incubated for 1 hr followed by incubation in compound-free medium for 72 hrs by MTT assay; assay type: functional
Outline: (§1)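 SK-OV-3 cells plated overnight at 5000 cells/well; exposed to compound (up to 10 μM), then medium replaced with drug-free medium for 72 h; MTT added 2 h, formazan read at 490 nm; % cytotoxicity = (OD untreated − OD treated)/OD untreated × 100.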

SK-OV-3 [22] = assay: Cytotoxicity against human SKOV3 cells at 5 to 10 uM by MTT assay relative to doxorubicin; assay type: functional; outline: as §1
[23] = target: DNA topoisomerase 2-alpha (Homo sapiens) (UniProt P11388); assay: Inhibition of topoisomerase 2-mediated KDNA decatenation at 15 to 20 uM after 30 mins by gel electrophoretic analysis
Chain of DNA topoisomerase 2-alpha (Homo sapiens) (P11388 whole entry): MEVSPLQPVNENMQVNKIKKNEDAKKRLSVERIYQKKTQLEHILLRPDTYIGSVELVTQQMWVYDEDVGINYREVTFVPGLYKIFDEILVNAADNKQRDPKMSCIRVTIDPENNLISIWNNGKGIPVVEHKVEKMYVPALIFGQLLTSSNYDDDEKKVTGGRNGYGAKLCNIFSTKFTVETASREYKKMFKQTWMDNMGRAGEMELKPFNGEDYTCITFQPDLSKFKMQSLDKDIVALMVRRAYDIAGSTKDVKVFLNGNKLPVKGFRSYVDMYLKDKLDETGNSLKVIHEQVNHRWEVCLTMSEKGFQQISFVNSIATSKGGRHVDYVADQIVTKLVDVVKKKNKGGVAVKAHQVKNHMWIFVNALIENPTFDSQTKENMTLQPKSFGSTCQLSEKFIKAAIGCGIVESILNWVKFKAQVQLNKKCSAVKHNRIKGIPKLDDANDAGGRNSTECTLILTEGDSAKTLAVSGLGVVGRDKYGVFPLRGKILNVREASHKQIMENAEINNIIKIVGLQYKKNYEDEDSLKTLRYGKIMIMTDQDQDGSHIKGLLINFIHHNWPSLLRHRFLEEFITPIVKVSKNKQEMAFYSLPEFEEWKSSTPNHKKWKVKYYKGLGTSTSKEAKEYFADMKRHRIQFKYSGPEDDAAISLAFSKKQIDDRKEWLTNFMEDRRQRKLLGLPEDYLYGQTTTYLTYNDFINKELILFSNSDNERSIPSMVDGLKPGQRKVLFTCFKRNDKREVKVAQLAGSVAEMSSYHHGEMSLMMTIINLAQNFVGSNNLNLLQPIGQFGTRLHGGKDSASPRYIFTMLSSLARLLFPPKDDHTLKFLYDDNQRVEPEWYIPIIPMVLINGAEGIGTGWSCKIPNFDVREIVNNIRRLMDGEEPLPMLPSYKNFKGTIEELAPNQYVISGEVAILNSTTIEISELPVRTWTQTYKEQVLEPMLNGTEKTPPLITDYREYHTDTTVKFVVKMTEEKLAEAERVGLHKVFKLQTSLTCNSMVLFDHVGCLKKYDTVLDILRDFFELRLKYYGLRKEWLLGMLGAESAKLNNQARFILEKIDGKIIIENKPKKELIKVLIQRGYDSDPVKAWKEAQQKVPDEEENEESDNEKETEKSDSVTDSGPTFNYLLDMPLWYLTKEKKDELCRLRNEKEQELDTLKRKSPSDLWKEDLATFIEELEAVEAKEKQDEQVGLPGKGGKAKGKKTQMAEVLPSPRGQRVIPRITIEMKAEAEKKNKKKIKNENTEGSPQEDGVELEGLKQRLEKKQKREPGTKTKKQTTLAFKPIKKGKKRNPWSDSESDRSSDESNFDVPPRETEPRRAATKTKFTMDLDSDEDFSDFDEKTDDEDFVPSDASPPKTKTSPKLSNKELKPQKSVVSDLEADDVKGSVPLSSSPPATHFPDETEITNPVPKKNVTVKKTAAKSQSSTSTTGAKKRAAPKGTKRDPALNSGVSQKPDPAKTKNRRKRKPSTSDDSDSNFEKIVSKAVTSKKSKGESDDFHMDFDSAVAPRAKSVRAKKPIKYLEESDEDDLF
Outline: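 Eukaryotic Topo II decatenation of kDNA (0.1 μg) in Tris-HCl 50 mM pH 8.0, NaCl 150 mM, MgCl2 10 mM, DTT 0.5 mM, ATP 2 mM with compound at 1–25 μM final, 30 min at 37 °C; stopped with sarkosyl buffer; products resolved on 1% agarose with ethidium bromide.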

[24] = Chemical stability of the compound in pH 8, reaction buffer containing Tris-HCl, NaCl, MgCl2, dithiothreitol and ATP; assay type: physicochemical
Outline: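 Compound held in Topo II reaction buffer (Tris-HCl 50 mM pH 8.0, NaCl 150 mM, MgCl2 10 mM, DTT 0.5 mM, ATP 2 mM) without enzyme; hydrolysis followed by HPLC.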

[25] = Half life in fetal bovine serum at 1 mM by HPLC analysis; assay type: ADME, cell-free, Bos taurus; conditions: cattle
Outline: (§2)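 Compound (50 μL of 1 mM DMSO stock) incubated in 1 mL of 100% FBS or PBS pH 7.0 at 37 °C with shaking; aliquots taken from 10 min to 96 h, diluted with water, analysed by HPLC at 490 nm; peak areas give % remaining and % released Dox.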

[26] = Half life in PBS at 1 mM by HPLC analysis; assay type: physicochemical; outline: as §2
CCRF-CEM [27] = assay: Drug metabolism in human CCRF-CEM cells assessed as doxorubicin formation at 1 uM by HPLC analysis; assay type: ADME, cell-based; conditions: TDE = time-dependent effect
Outline: (§3)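 CCRF-CEM cells grown in serum-free RPMI, exposed to 1 μM compound 4 h at 37 °C, then moved to drug-free serum-free RPMI for set times; pellets washed with ice-cold PBS, extracted with methanol/chloroform/isopropanol (4:3:1), filtered; parent and released Dox quantified by HPLC at 490 nm.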

[28] = Drug metabolism in human CCRF-CEM cells assessed as compound hydrolysis at 1 uM after 12 hrs by HPLC analysis; assay type: ADME, cell-based; conditions: read-out: Drug metabolism; outline: as §3
[29] = Drug metabolism in human CCRF-CEM cells assessed as compound hydrolysis at 1 uM after 48 hrs by HPLC analysis; assay type: ADME, cell-based; conditions: read-out: Drug metabolism; outline: as §3
SK-OV-3 [30] = assay: Cytotoxicity against human SKOV3 cells at > = 100 nM after 72 hrs by MTT assay; assay type: functional, cell-based; outline: as §1
Serum = assay: Binding affinity to serum proteins in fetal bovine serum at 1 mM; assay type: ADME, cell-free, Bos taurus; conditions: cattle, 1000 µM
[31] = Drug metabolism in fetal bovine serum assessed as compound hydrolysis at 1 uM after 12 hrs by HPLC analysis
[32] = Drug metabolism in fetal bovine serum assessed as compound hydrolysis at 1 uM after 48 hrs by HPLC analysis

CCCCCCCCCCCCCCNC(=O)CCC(=O)OCC(=O)[C@]1(O)Cc2c(O)c3c(c(O)c2[C@@H](O[C@H]2C[C@H](N)[C@H](O)[C@H](C)O2)C1)C(=O)c1c(OC)cccc1C3=O
inhibition at 1 µM (CCRF-CEM [1]): 69%
inhibition at 1 µM (HT-29 [2]): 60%
inhibition at 1 µM (MDA-MB-468 [3]): 49%
inhibition at 1 µM (MDA-MB-361 [4]): 66%
inhibition at 1 µM (SK-OV-3 [5]): 54%
inhibition (CCRF-CEM [6]): tde
inhibition (HT-29 [7]): tde
inhibition (MDA-MB-468 [8]): tde
inhibition (MDA-MB-361 [9]): tde
inhibition (SK-OV-3 [10]): tde
growth inhibition (GI) (CCRF-CEM [11]): Active
growth inhibition (GI) (HT-29 [12]): Active
growth inhibition (GI) (MDA-MB-468 [13]): Active
growth inhibition (GI) (MDA-MB-361 [14]): Active
growth inhibition (GI) (SK-OV-3 [15]): Active
IC50 (CCRF-CEM [16]): 77 nM
inhibition at 1 µM (MDA-MB-468 [17]): 70.2%
fold change (FC) (SK-OV-3 [18]): 3
Drug uptake [19]: Active
Drug uptake [20]: Active
Activity (SK-OV-3 [21]): 67.1%
fold change (FC) (SK-OV-3 [22]): 1.4
inhibition [23]: Active
Stability [24]: Stable
half-life at 1000 µM [25]: 8.3 h
half-life at 1000 µM [26]: 19.3 h
Drug metabolism (CCRF-CEM [27]): tde
metabolised at 12 h, 1 µM [28]: > 75%
metabolised at 48 h, 1 µM [29]: 98%
Activity (SK-OV-3 [30]): Active
PB (Serum): Not Active
metabolised at 12 h, 1 µM [31]: 20%
metabolised at 48 h, 1 µM [32]: 30%
